Assay results taken from ChEMBL document CHEMBL1132580, “Syntheses and biological activities of rebeccamycin analogues. Introduction of a halogenoacetyl substituent” (J Med Chem, 1999).
Converted amounts (≈) assume the structure as drawn. The source made the active and inactive calls. The rule behind the calls is not given here.

What was measured:
CEM-SS [1] = assay: Anti-HIV-1 activity in CEM-SS cells was measured by the quantification of the reverse transcriptase activity, associated with the virus particles released from HIV-1 infected cells in the culture medium.; assay type: functional, cell-based; conditions: Homo sapiens
Method in brief: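 CEM-SS cells in RPMI 1640 with 10% FBS at 37 °C, 5% CO2 were infected with HIV-1 Lai (100 TCID50). After 30 min adsorption the cells were washed and resuspended at 10⁵ cells/mL with a range of compound concentrations. Virus production was measured as reverse transcriptase activity after 5 days. IC50 was taken from a median effect plot of dose–effect data.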

[2] = Resistance Index (RI) refers to the ratio of the [IC50 (P388/CPT5)] / IC50 P388.; assay type: functional
Method in brief: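 Ratio of IC50 in P388/CPT5 cells to IC50 in P388 cells. Both IC50 values came from 96 h drug exposure at 37 °C with neutral red viability readout.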

Nucleic Acid = assay: Variation in melting temperature (delta Tm) of helix-to-coil transition of DNA was reported.; assay type: nucleic-acid assay
Method in brief: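 A260 was followed over 20–100 °C at 1 °C/min using 20 μM calf thymus DNA with or without drug (10 μM) in BPE buffer pH 7.1 (6 mM Na2HPO4, 2 mM NaH2PO4, 1 mM EDTA). Tm was taken as the midpoint of the hyperchromic transition from the first-derivative plot.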

CEM-SS [3] = assay: Cytotoxicity against HIV-1 Lai infected CEM-SS cells; assay type: functional; conditions: Homo sapiens, in the assay text read “uninfected CEM-SS cells” for “HIV-1 Lai infected CEM-SS cells”
Method in brief: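 Uninfected CEM-SS cells were incubated in parallel with a range of compound concentrations. Viability was read by MTT reduction to formazan (OD 540 nm). CC50 is the concentration reducing viability by 50%, derived with the median-effect program.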

Protein kinase C (PKC) [4] = assay: (§1) Inhibition of protein kinase C (PKC); assay type: protein assay
Method in brief: (§2)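 PKC-α activity was assayed with protamine sulfate as substrate. IC50 values were determined.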

[5] = test system: DNA topoisomerase 1 (Bos taurus); assay: Minimum inhibitory concentration against DNA topoisomerase I
Bacillus cereus [6] = assay: Antimicrobial activity against gram-positive Bacillus cereusATCC 14579 was determined by antibiogram test.+/- means growth inhibition zone was 6-7 mm.; assay type: functional, organism-based; conditions: ATCC 14579
Method in brief: (§3)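 Paper-disk diffusion (6 mm disks, 300 μg drug per disk from DMSO solution) on Mueller-Hinton agar against B. cereus ATCC 14579. Inhibition zones were scored after 24 h at 27 °C.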

P388 [7] = assay: Cytotoxicity against P388/CPT5 leukemia cells.; assay type: functional, cell-based; conditions: Mus musculus
Method in brief: (§4)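 Murine P388 (camptothecin-sensitive) and P388/CPT5 (camptothecin-resistant, mutant top1) leukemia cells were exposed to a range of drug concentrations for 96 h at 37 °C. Viability was read by neutral red staining. IC50 is the concentration inhibiting growth by 50%.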

Bacillus cereus [8] = assay: Minimum inhibitory concentration against gram-positive Bacillus cereus; assay type: functional
Method in brief: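 Broth dilution in Mueller–Hinton broth pH 7.4 against B. cereus ATCC 14579. Compounds were diluted in DMSO across 12 tubes spanning 100 to 0.05 μg/mL. Read after 24 h at 27 °C.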

[9] = Selectivity Index (SI) refers to the ratio of the anti HIV activities CC50/IC50 in HIV-1 Lai infected CEM-SS cells.; assay type: functional
Method in brief: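 SI = CC50/IC50. CC50 came from MTT viability (OD 540 nm) of uninfected CEM-SS cells. IC50 came from reverse transcriptase activity of virus released after 5 days from HIV-1 Lai–infected CEM-SS cells. Both values were taken from median effect plots.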

P388 [10] = assay: Cytotoxicity against P388 leukemia cells; assay type: functional, cell-based; conditions: Mus musculus; method in brief: as §4
Streptomyces chartreusis [11] = assay: Antimicrobial activity against gram-positive […] chartreusis NRRL 11407 was determined by antibiogram test.++ means growth inhibition zone was 8-9 mm.; assay type: functional, organism-based
Bacillus cereus [12] = assay: Antimicrobial activity against gram-positive Bacillus cereusATCC 14579 was determined by antibiogram test.++ means growth inhibition zone was 8-9 mm.; assay type: functional, organism-based; conditions: ATCC 14579; method in brief: as §3
Streptomyces chartreusis [13] = assay: Antimicrobial activity against gram-positive […] chartreusis NRRL 11407 was determined by antibiogram test.+++ means growth inhibition zone was 10-12 mm.; assay type: functional, organism-based
Protein kinase C (PKC) [14] = assay: as §1; assay type: functional; method in brief: as §2
CEM-SS [15] = assay: Cytotoxicity against uninfected CEM-SS cells; conditions: Homo sapiens
Bacillus cereus [16] = assay: Antimicrobial activity against gram-positive Bacillus cereusATCC 14579 was determined by antibiogram test.+ means growth inhibition zone was 7-8 mm.; assay type: functional, organism-based; conditions: ATCC 14579; method in brief: as §3

SMILES | IC50 (CEM-SS [1]) | Resistance index [2] | DeltaTm (Nucleic Acid) | CC50 (CEM-SS [3]) | IC50 (Protein kinase C (PKC) [4]) | MIC [5] | Antimicrobial activity (Bacillus cereus [6]) | IC50 (P388 [7]) | MIC (Bacillus cereus [8]) | Selectivity index [9] | IC50 (P388 [10]) | Antimicrobial activity (Streptomyces chartreusis [11]) | Antimicrobial activity (Bacillus cereus [12]) | Antimicrobial activity (Streptomyces chartreusis [13]) | IC50 (Protein kinase C (PKC) [14]) | CC50 (CEM-SS [15]) | Antimicrobial activity (Bacillus cereus [16])
COC1C(CO)OC(n2c3ccccc3c3c4c(c5c6ccccc6[nH]c5c32)C(=O)N(CCCCOC(=O)CBr)C4=O)C(O)C1O (stereo not given) | 500 nM | > 7.4 | 0 | 570 nM | > 144 µM | 1440 nM (≈ 1 µg/mL) | inactive | > 14.4 µM | > 72 µM | 1.1 | 1940 nM |  |  |  |  |  | 
CO[C@H]1[C@H](O)[C@@H](O)[C@H](n2c3c(Cl)cccc3c3c4c(c5c6cccc(Cl)c6[nH]c5c32)C(=O)NC4=O)O[C@@H]1CO [REBECCAMYCIN] |  | 8.6 | 0 |  | > 175 µM |  |  | 10.5 µM | 10.9 µM (≈ 6.22 µg/mL) | 2 |  | Partially active | Active |  |  |  | 
COC1C(CO)OC(n2c3ccccc3c3c4c(c5c6ccccc6[nH]c5c32)C(=O)NC4=O)C(OC(C)=O)C1O (stereo not given) |  | 8.3 |  |  |  | 18000 nM (≈ 9.78 µg/mL) | +/- | 4.6 µM | 46 µM (≈ 25 µg/mL) |  | 550 nM |  |  | growth inhibition zone was 10-12 mm |  |  | 
COC1C(CO)OC(n2c3ccccc3c3c4c(c5c6ccccc6[nH]c5c32)C(=O)NC4=O)C(OC(=O)CBr)C1O (stereo not given) | 120 nM | 10.4 | 3.7 | 460 nM | > 162 µM | 1590 nM (≈ 0.99 µg/mL) |  | 5 µM | 5.02 µM (≈ 3.12 µg/mL) | 3.8 | 480 nM | Partially active | Active |  |  |  | 
COC1C(CO)OC(n2c3c(Cl)cccc3c3c4c(c5c6cccc(Cl)c6[nH]c5c32)C(=O)NC4=O)C(OC(C)=O)C1O (stereo not given) | 1400 nM | 6.7 | 0.5 |  |  | > 16000 nM |  | 3.3 µM | > 81 µM |  | 480 nM |  |  |  | > 163 µM | 1200 nM | 
COC1C(CO)OC(n2c3c(Cl)cccc3c3c4c(c5c6cccc(Cl)c6[nH]c5c32)C(=O)NC4=O)C(OC(=O)CBr)C1O (stereo not given) | 980 nM | 2.5 | 0.5 | 2300 nM | 24 µM | > 14000 nM |  | 0.94 µM | 1.81 µM (≈ 1.25 µg/mL) | 2.3 | 260 nM |  | Active |  |  |  | 
COC1C(COC(=O)CBr)OC(n2c3c(Cl)cccc3c3c4c(c5c6cccc(Cl)c6[nH]c5c32)C(=O)NC4=O)C(O)C1O (stereo not given) | 330 nM | 10 | 0.5 |  | 101 µM | 1450 nM (≈ 1 µg/mL) | inactive | 4.3 µM | > 72 µM | 4.4 | 430 nM |  |  |  |  | 1450 nM | 
COC1C(CO)OC(n2c3ccccc3c3c4c(c5c6ccccc6[nH]c5c32)C(=O)NC4=O)C(O)C1OC(=O)CBr (stereo not given) | 150 nM | 20 | 3.2 | 440 nM | > 161 µM | 1610 nM (≈ 1 µg/mL) |  | 3.2 µM | 5.02 µM (≈ 3.12 µg/mL) | 2.9 | 160 nM | Partially active | Active |  |  |  | 
COC1C(CO)OC(n2c3c(Cl)cccc3c3c4c(c5c6cccc(Cl)c6[nH]c5c32)C(=O)N(CC(=O)CCl)C4=O)C(O)C1O (stereo not given) | 450 nM | 15 | 1.2 |  | > 151 µM | 1140 nM (≈ 0.753 µg/mL) |  | 3.5 µM | 4.72 µM (≈ 3.12 µg/mL) | 2.7 | 240 nM |  |  | Active |  | 1200 nM | Partially active
CO[C@H]1[C@H](O)[C@@H](O)[C@H](n2c3ccccc3c3c4c(c5c6ccccc6[nH]c5c32)C(=O)NC4=O)O[C@@H]1CO |  | > 28 | 4.1 | 900 nM | > 142 µM |  |  | > 20 µM | > 100 µM | 5.6 |  |  |  |  |  |  | 
